C8 TRAIL sens – sensitizes caspase-8 expressing cells to TRAIL; 360,000 tested, 1% active; NB7+C8 cells + TRAIL, ATPlite viability luminescence; inhibition (viability loss, TRAIL sensitization), % at 10 µM;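 active means compounds causing at least 50% loss of cell viability in the single-dose screen, relative to plate controls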
STAT3 inh-1 – STAT3 signaling inhibition | U3A cells, IL-6 STAT3-luciferase reporter, luminescence; host cell line lacks STAT1 | inhibition, % at 5.5 µM | 190,000 tested, 0.89% active;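 active means inhibition above the mean inhibition across all screened compounds plus 3 SD, cut at about 44% in these data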;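 further: 0% = DMSO only wells and 100% = 100 µM nifuroxazide control wells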
STAT1 blocker – inhibitors of IFN-gamma induced STAT1 signaling. NIH 3T3 STAT1-luciferase reporter, luminescence. inhibition, % at 5.5 µM. 200,000 tested, 0.35% active. AID 920;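 active means inhibition above a set limit, the mean inhibition across all tested compounds plus 3 SD, cut at about 34% in these data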;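 further: 0% = IFN-gamma with DMSO and 100% = IFN-gamma with 300 µM nifuroxazide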
PPC-1+TRAIL kill – compounds killing PPC-1 cancer cells with TRAIL present (potentiator screen, no TRAIL-free arm); PPC-1 cells + TRAIL, ATPLite viability luminescence; cell killing (% activity), % at 4 µM or 5 µM; 220,000 tested, 0.41% active;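 active means cell killing above 50% in the first pass at 4 µM, then a duplicate retest at 5 µM averaging 50% or more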;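 further: plate controls were cells with TRAIL plus DMSO for no effect and medium-only wells lacking cells for full effect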
STAT3 act – increases IL-6 driven STAT3 reporter signal. U3A cells, IL-6 STAT3-luciferase reporter, luminescence; 100% = signal with IL-6 EC80 alone. 190,000 tested, 0.91% active. activation (% of control), % at 5.6 µM;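 active means activation above the screen-wide mean of compound activation plus 3 SD, cut at about 130% in these data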;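 further: 0% = background luminescence of wells with medium and substrate only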
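Assay system – human STAT1-deficient U3A cells with stable STAT3-luciferase reporter · Also added – IL-6 (33 ng/mL) · Schedule – compound 1 h, then IL-6 6 h at 37 °C · Technique – reporter luminescence signal · Evaluation – % activation versus median of IL-6-stimulated wells · Benchmarks – IL-6-only wells as 100% reference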
STAT3 inh-2 – STAT3 inhibition, confirmation assay; 1,200 tested, 45% active; shares compounds with STAT3 inh-1; inhibition, % at 5.7 µM; U3A cells, IL-6 STAT3 luciferase reporter, luminescence; cell line lacks STAT1;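 active means inhibition above the hit cutoff computed for the primary STAT3 screen, cut at about 44% in these data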;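 further: 0% = IL-6 plus DMSO and 100% = IL-6 plus nifuroxazide control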
NFkB inh 2 – NF-kappaB inhibition in STAT3 inhibitor counter-screen; shares compounds with STAT3 inh-1; HEK293T NF-kB luciferase reporter, TNF-alpha induced; inhibition, % at 5.7 µM; 1,200 tested, 36% active; AID 1308;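 active means inhibition above the mean of solvent-only control wells plus 3 SD, cutoff set per campaign, cut at about 13% in these data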;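 further: 0% = TNF-alpha with DMSO and 100% = TNF-alpha with MG high control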
STAT1 inh 2 – counter-screen for STAT3 inhibitors: STAT1 inhibition; shares compounds with STAT3 inh-1; NIH 3T3 STAT1-luciferase reporter, IFN-gamma induced, luminescence; inhibition, % at 5.7 µM; 1,200 tested, 27% active; AID 1317;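 active means inhibition above the mean plus 3 SD of solvent-only control wells, limit set per screening run, cut at about 16% in these data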;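 further: 0% = DMSO with IFN-gamma and 100% = nifuroxazide control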
The depositor's hits bear a star; x = not tested or not shown. The list is not random: actives were taken first. Their share in the collection is about 1.8%.

SMILES	C8 TRAIL sens	STAT3 inh-1	STAT1 blocker	PPC-1+TRAIL kill	STAT3 act	STAT3 inh-2	NFkB inh 2	STAT1 inh 2
COc1ccc(-c2cn3nc4c(nc3n2)CCCC4)cc1	-2	70*	-7	10	42	-17	-6	-10
Cc1cc(NC(=O)c2ccc3c(c2)OCCO3)no1	87*	74*	9	42	41	41	6	-11
COc1ccc(C(=O)Nc2ccc(-c3ccc(C)o3)cc2)cc1S(=O)(=O)N1CCOCC1	37	70*	0	21	45	71*	28*	1
COc1ccc(OCC(=O)Nc2cc(-c3nn(C)c(=O)c4ccccc34)ccc2OC)cc1	29	51*	26	4	61	48*	22*	25*
CN1c2ccccc2C(O)=C(C(=S)Nc2ccc(Cl)cc2)S1(=O)=O	14	5	9	6	101	x	x	x
CCC(C)N(CC(=O)Nc1cccc(C)c1C)C(=O)CCl (stereo not given)	97*	70*	38*	9	42	x	x	x
CC(C(=O)Nc1ccccc1)N1CCN(C(=O)c2ccco2)CC1 (stereo not given)	7	x	x	x	x	x	x	x
O=c1c2[nH]c3ccc(F)cc3c2ncn1Cc1ccncc1	19	x	x	3	x	x	x	x
O=C(Nc1ccccn1)c1ccc2c(c1)OCCO2	56*	51*	-12	x	60	21	-21	-50
COC(=O)c1nn(-c2ccc3c(c2)CCN3C(C)=O)cc1O	81*	100*	12	76*	14	84*	-10	-27
Cc1nc(-c2ccc(C(=O)Nc3cccc(Br)c3)cc2)cs1	78*	88*	-27	40	26	81*	8	-144
COc1cc(SC)ccc1C(=O)Nc1nc2ccccc2[nH]1	96*	x	x	x	x	x	x	x
COc1ccc(-n2cc(-c3ccc(C)cc3)[n+]3c2SCC3)cc1	34	69*	22	18	43	75*	7	23*
Clc1nc(-c2ccccc2)ncc1Oc1ccccc1	21	x	x	x	x	x	x	x
COc1ccc(-c2cn(-c3ccc(OC)cc3)c3[n+]2-c2ccccc2CC3)cc1	38	73*	29	31	37	79*	3	23*
CC(=O)Nc1nc2ccccc2n1Cc1ccccc1C	17	-34	-27	13	134*	x	x	x
O=C(CCl)NC1(C(=O)O)CCCC1	-9	x	x	x	x	x	x	x
CCOc1ccc2nc(NC(=O)c3ccc(C)o3)sc2c1	58*	x	x	x	x	x	x	x
C/C=C/c1ccc(OCCCNC(C)CC)c(OC)c1 (stereo not given)	-4	1	-5	20	104	x	x	x
Nc1[nH]c(C(=O)c2ccccc2)c(-c2ccccc2C(F)(F)F)c1C(=O)NCCc1cccs1	-30	x	x	x	x	x	x	x
COc1cc(C)c(Br)cc1S(=O)(=O)NCc1ccncc1	35	61*	26	8	51	58*	20*	18*
COc1cccc(CC(=O)OCC(=O)NC2(C#N)CCCCC2)c1	3	x	x	x	x	x	x	x
O=C(O)CCCC(=O)Nc1ccc2c(c1)oc1ccccc12	3	x	x	x	x	x	x	x
CCOc1ccc(NC(=O)CN(C)C(=O)c2cc(S(=O)(=O)N(C)C)ccc2N2CCCC2)cc1OCC	7	x	x	x	x	x	x	x
CCOC(=O)c1oc2ccc(S(=O)(=O)n3nc(-c4ccccc4)cc3N)cc2c1C	15	54*	21	-29	60	40	13*	12

Screening data (PubChem BioAssay)
